Sampled rows, rich in hits. Any-hit rate of the full collection: about 1.4%.
TDP2 inh = blocks human TDP2 phosphodiesterase activity; recombinant TDP2, T5PNP hydrolysis, p-nitrophenol absorbance 415 nm; inhibition, % at 12.8 µM; 370,000 compounds, 0.34% hits; O95551;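 active = inhibition above the mean of all tested compounds plus 3 SD, set per campaign, cut at about 25% in these data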;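 note: 0% = DMSO with enzyme and 100% = buffer with substrate but no TDP2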
Target sequence (O95551 whole entry, looked up): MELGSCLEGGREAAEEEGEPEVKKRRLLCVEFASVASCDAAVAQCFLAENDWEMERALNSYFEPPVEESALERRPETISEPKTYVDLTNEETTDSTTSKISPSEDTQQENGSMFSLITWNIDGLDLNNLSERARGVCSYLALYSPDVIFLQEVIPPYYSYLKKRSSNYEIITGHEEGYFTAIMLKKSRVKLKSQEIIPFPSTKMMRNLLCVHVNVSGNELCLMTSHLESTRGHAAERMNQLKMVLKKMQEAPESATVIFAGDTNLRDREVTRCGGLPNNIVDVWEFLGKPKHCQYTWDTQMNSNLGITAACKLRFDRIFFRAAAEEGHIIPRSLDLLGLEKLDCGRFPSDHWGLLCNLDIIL
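Incubation: 2 h at 37 °C; Test system: recombinant human TDP2; Quantity: enzyme 120 nM; Read-out basis: percent inhibition; Medium: 50 mM Tris-HCl pH 7.5 with Mg2+, KCl, DTT, BSA; Repeats: single replicate; Compound: 12.8 µM single point, 1% DMSO; Signal: epi absorbance; Reagent: 5 mM T5PNP chromogenic substrate; Benchmarks: no-enzyme high, DMSO-plus-enzyme low.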
CTSL1 counter = counter-screen for PFM18AAP inhibitors: inhibitors of F. hepatica cathepsin L1; recombinant F. hepatica cathepsin L1, Z-Leu-Arg-MCA fluorescence; inhibition, % at 5.96 µM; 300,000 compounds, 0.49% hits;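 active = inhibition above the mean of all tested compounds plus 3 SD, set per screening campaign, cut at about 17% in these data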;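 note: 0% = plate median of test compound wells and 100% = 1 µM Z-Phe-Ala-diazomethylketone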
GSTO1 counter = blocks human GSTO1 in RBBP9 counter-screen. P78417. recombinant GSTO1, activity-based probe fluorescence polarization. inhibition, % at 5.96 µM. 300,000 compounds, 1.1% hits. AID 1974;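 active = inhibition above the campaign mean inhibition plus 3 SD, cut at about 35% in these data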;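 note: 0% = GSTO1-1 with DMSO and 100% = wells lacking GSTO1-1 enzyme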
Target sequence (P78417 whole entry, looked up): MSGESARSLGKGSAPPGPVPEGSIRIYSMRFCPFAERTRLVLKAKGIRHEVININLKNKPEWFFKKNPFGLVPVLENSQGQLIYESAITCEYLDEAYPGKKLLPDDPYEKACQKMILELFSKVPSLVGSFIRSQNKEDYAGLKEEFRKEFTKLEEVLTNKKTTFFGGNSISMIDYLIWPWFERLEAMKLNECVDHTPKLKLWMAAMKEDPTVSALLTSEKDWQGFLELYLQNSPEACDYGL
PAD4 inh = PAD4 (human) enzyme inhibition; recombinant PAD4, RCA probe fluorescence polarization; inhibition, % at 6.36 µM; 330,000 compounds, 0.41% hits; AID 485272;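 active = percent inhibition above a cutoff equal to the mean of all tested compounds plus 3 SD, cut at about 15% in these data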;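 note: 0% = PAD4 with RCA probe and DMSO and 100% = probe without PAD4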
Numbers without * were called inactive; nt = no result shown.

SMILES | TDP2 inh | CTSL1 counter | GSTO1 counter | PAD4 inh
Cc1ccc(NC(=O)CN(C)C(=O)C(C)OC(=O)CNC(=O)c2ccc(Cl)c([N+](=O)[O-])c2)cc1 (stereo unspecified) | -8.9 | 28.4* | 4.5 | 3.9
COc1ccc([N+](=O)[O-])cc1NC(=O)c1ccc(Br)s1 | -16.8 | 17.7* | -18.7 | -15.5
CCOC(=O)C(Cc1ccc(O)cc1)NC(=O)CNC(=O)C(CC(C)C)NC(=O)OC(C)(C)C (stereo unspecified) | -12.7 | 29.3* | 8.8 | 5.1
CCc1nnc(NC(=O)CSc2nnc(COc3cccc(C)c3)o2)s1 | 3.2 | -4.2 | 34.9* | -1.1
CC(CCc1ccccc1)NC(=O)Cc1ccccc1 (stereo unspecified) | 5.9 | 1.0 | 5.2 | -1.9
N#C/C(C(=O)Nc1ccc(Cl)cc1)=C(/S)Nc1ccccc1 | -1.6 | 1.6 | 52.2* | 1.4
COCc1[nH]nc2c1C(c1ccc(F)cc1)N(Cc1ccccc1)C2=O (stereo unspecified) | -1.3 | nt | nt | nt
Cc1ccc(S(=O)(=O)N(CCC#N)CCN2CCCC2)cc1 | 1.1 | 78.1* | 11.4 | 4.0
O=C(O)CN1C(=O)/C(=C\c2cccc(OCc3ccc(Cl)cc3)c2)SC1=S | 5.1 | 3.0 | 9.0 | 0.8
COc1ccc(N2CSC3=C(C#N)C(c4cc(OC)c(OC)cc4OC)CC(=O)N3C2)c(OC)c1 (stereo unspecified) | -7.1 | 3.0 | 38.7* | -9.1
O=C(c1cnn2ccccc12)N(Cc1ccco1)C1CCCC1 | 3.9 | 47.3* | 1.1 | 1.9
CC(=O)Nc1ccc(NC(=O)Cn2nc(C(=O)Nc3ccc(C)cc3)ccc2=O)cc1 | -8.8 | 46.9* | -8.1 | -4.9
COc1ccc(CN=C(C)c2c(C(F)(F)F)[nH]n(-c3nc4ccccc4s3)c2=O)cc1 | 1.4 | 17.7* | -1.1 | -4.8
COc1cc(/C=N/NC(=O)CNC(=O)c2ccco2)ccc1O | -8.4 | 28.5* | -3.6 | 1.6
O=C(CSc1ncnc2sc3c(c12)CCCC3)Nc1ccc(Oc2ccccc2)cc1 | -9.1 | nt | nt | nt
CN(c1ccccc1)S(=O)(=O)c1cccc(C(=O)NCCc2ccc(O)c(O)c2)c1 | 4.9 | 2.1 | 39.0* | -1.4
CC(=O)Nc1ccccc1-c1ccc(C)o1 | 8.0 | 1.0 | 5.8 | 1.3
CC(=O)N1CC=CC1(CC(C)C)C(=O)NCc1cc(F)cc(C(F)(F)F)c1 (stereo unspecified) | -12.0 | 54.6* | -2.0 | 0.5
C#CCOCCOCCOCCNc1nc(N2CCN(C(=O)[C@H]([C@@H](C)CC)n3cc([C@@H](N)CC(C)C)nn3)CC2)nc(N2CCN(C(=O)[C@H](CCCCN)n3cc([C@@H](N)C(C)CC)nn3)CC2)n1 (stereo partly specified) | nt | 31.5* | 16.3 | 0.7
O=C(COCc1ccccc1)NC1CCCCN(Cc2ccc(Cl)cc2)C1=O (stereo unspecified) | 6.3 | nt | nt | nt
O=S1(=O)c2c(cccc2N2CC[C@@H](O)C2)O[C@@H]2CCN1C2 | 2.1 | nt | nt | nt
CN(C)C(=O)c1ccc2c(c1[N+](=O)[O-])C(=O)c1ccccc1C2=O | -6.1 | 1.7 | 36.0* | -2.3
O=C1CC(CSc2ccc(Cl)cc2)=NN1 | 16.2 | -2.6 | 37.0* | 3.8
COc1ccc(C2/C=C\CN(C(=O)Nc3ccccc3)CC(=O)N2Cc2ccc(F)cc2)cc1 (stereo unspecified) | -1.3 | -2.1 | 36.4* | 1.8
COc1ccccc1N1CCN(/N=C/c2ccc(O)c(O)c2)CC1 | -7.7 | -1.4 | 51.5* | -10.2
SMILES | TDP2 inh | CTSL1 counter | GSTO1 counter | PAD4 inh
O=C(CSc1nnnn1-c1ccccc1)CC(=O)Nc1ccc(Cl)cc1 | -5.1 | 23.7* | -20.8 | -5.4
Cn1nc([N+](=O)[O-])nc1Sc1nnc(-c2ccccc2)o1 | -0.1 | 63.4* | 3.0 | 8.9
NC(=O)C(Cc1ccccc1)N1C(=O)c2ccccc2C1=O (stereo unspecified) | -13.6 | 18.8* | 2.4 | -13.1
COc1ccc(/C=C2\SC(=O)N(CC(=O)NNC(=O)c3ccccc3O)C2=O)cc1OC | 1.3 | -0.3 | 38.0* | 2.3
O=C(O)c1ccc(CSc2nnc(COc3ccc(Cl)cc3Cl)o2)cc1 | -4.0 | 39.9* | -2.9 | 2.0
CCn1cc(C(=O)NCCc2ccccc2)c(=O)c2cc(S(=O)(=O)N3CCCC3)ccc21 | 9.4 | 17.2* | 0.9 | -2.3
Cc1c[nH]c2cccc(-c3cccc4ccccc34)c12 | -3.6 | nt | nt | nt
CCc1onc(C)c1C(=O)Nc1ccc2c(c1)OCO2 | 7.9 | 18.7* | 12.0 | 1.6
COC(=O)c1ccccc1Nc1ccccc1 | -0.4 | 2.5 | 7.0 | -1.5
Clc1ccc(CONc2ncnc3nonc23)c(Cl)c1 | 3.4 | 18.3* | 8.0 | 1.3
Cn1c(=O)ccc2ccccc21 | -3.2 | nt | nt | nt
N#Cc1sc2nc(C3CC3)cc(-c3ccccc3)c2c1N | -0.8 | -5.7 | -2.8 | 7.0
Clc1ccc(CN2CCN(c3ncc(Cc4ccccc4)cn3)CC2)c(Cl)c1 | 8.5 | nt | nt | nt
Nc1nc2ncccc2cc1C(=O)C1=C(c2ccccc2)Cc2ccccc21 | 6.8 | nt | nt | nt
CN(C)S(=O)(=O)c1cccc(-n2sc3ccccc3c2=O)c1 | -8.0 | 1.9 | -7.3 | 26.7*
COc1ccc(CCN/C=C2/CC(=O)NC2=O)cc1OC | 0.5 | 24.9* | 4.3 | 2.9
COC/C=C/C1=CC2=CC(=O)C(C)(OC(=O)c3ccco3)C(=O)C2=CO1 (stereo unspecified) | nt | -4.3 | 35.5* | 24.0*
OCCCNc1ncnc2sc3c(c12)CCN(Cc1ccccc1)C3 | 1.4 | 32.0* | 4.9 | -5.7
O=C(O)c1cc(S(=O)(=O)NCC2COc3ccccc3O2)ccc1Cl (stereo unspecified) | 15.1 | nt | nt | -0.9
C/C(=N\NC(=O)Cc1cc(=O)[nH][nH]1)c1cccc([N+](=O)[O-])c1 | 1.7 | -1.6 | 45.2* | -5.3
O=C(N[C@H](Cc1ccccc1)C(=O)NCc1ccccn1)[C@H]1O[C@@H](n2ccc(=O)[nH]c2=O)[C@H](O)[C@@H]1O | 2.9 | nt | nt | nt
COc1ccc(C#CCN(C)/C(N)=N/C(=O)OCc2ccccc2)cc1 | 0.5 | nt | nt | nt
Cc1ccc(-n2nc(C)c3c2OC(N)=C(C#N)C3c2ccncc2)cc1 (stereo unspecified) | 17.7 | 0.9 | 28.5 | -5.2
Cc1cc(NC(=O)C23CC4CC(CC(C4)C2)C3)n[nH]1 | -8.0 | 19.7* | 16.7 | 2.3
COc1ccc(C(=O)N/C(=C\c2ccc(Cl)cc2)C(=O)NCC2CCCO2)cc1 (stereo unspecified) | 17.5 | 17.4* | 3.9 | -2.6
SMILES | TDP2 inh | CTSL1 counter | GSTO1 counter | PAD4 inh
Cn1c(SCC(=O)C(C)(C)C)nnc1-c1ccncc1 | -11.5 | 0.8 | -0.4 | -5.9
COc1cccc(OC(=O)N2CCOCC2)c1 | 1.9 | 4.6 | 17.4 | 6.3
Cc1ccccc1Cn1cc(CN2[C@H](CC(C)C)COc3cc(Br)ccc3S2(=O)=O)nn1 | -8.4 | nt | nt | nt
Cn1nc(C(C)(C)C)cc1C(=O)N1CCCCC1c1cc(C(=O)Nc2ccc(F)c(Cl)c2)no1 (stereo unspecified) | -9.8 | nt | nt | nt
COC(=O)CCC(=O)OC1(C)C(=O)C=C2C=C(C3CC3)N(c3ccccc3)C=C2C1=O (stereo unspecified) | 12.0 | 1.1 | 29.8 | 11.4
COC(=O)C1=C(C(C)=O)C(c2ccc(C)cc2)n2nnnc2N1 (stereo unspecified) | -2.4 | 3.9 | 0.3 | -0.5

High-throughput results (PubChem BioAssay)
